Results taken from ChEMBL document CHEMBL2434917, “Synthesis and anticancer activity of some novel 2-phenazinamine derivatives” (Eur J Med Chem, 2013).

Columns and labels:
[1] = tested on: MCF7; assay: Cytotoxicity against human MCF7 cells after 48 hrs by MTT assay; assay type: functional, cell-based; conditions: MCF7, 48 h
Outline: (§1)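 Cells were kept in RPMI-1640 with 10% FBS, streptomycin and penicillin at 37 °C under 5% CO2. They were seeded at 5000/well and left 24 h, then exposed 48 h to compound (DMSO stock diluted in medium, DMSO ≤0.2%) at final 0.16, 0.63, 2.5, 10, 40 and 160 μM. MTT was added (10% v/v of 5 mg/ml) for 4 h, formazan was dissolved in DMSO and A490 read. IC50 came from the viability-versus-dose plot against control, with three repeats.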

[2] = tested on: MGC-803; assay: Cytotoxicity against human MGC803 cells after 48 hrs by MTT assay; assay type: functional, cell-based; conditions: MGC-803, 48 h; outline: as §1
[3] = tested on: K562; assay: Ratio of cisplatin IC50 to compound IC50 for human K562 cells; assay type: functional
[4] = tested on: K562; assay: Cytotoxicity against human K562 cells after 48 hrs by MTT assay; assay type: functional, cell-based; conditions: K562, 48 h; outline: as §1
[5] = tested on: HCT-116; assay: Cytotoxicity against human HCT116 cells after 48 hrs by MTT assay; assay type: functional, cell-based; conditions: HCT-116, 48 h; outline: as §1
[6] = tested on: HepG2; assay: Cytotoxicity against human HepG2 cells after 48 hrs by MTT assay; assay type: functional, cell-based; conditions: HepG2, 48 h; outline: as §1
[7] = tested on: HEK-293T; assay: Cytotoxicity against human 293T cells after 48 hrs by MTT assay; assay type: cell-based; outline: as §1
[8] = tested on: HepG2; assay: Ratio of cisplatin IC50 to compound IC50 for human HepG2 cells; assay type: functional
[9] = tested on: HepG2; assay: Induction apoptosis in human HepG2 cells assessed as late apoptosis or necrosis cells level at 50 uM after 24 hrs using Annexin V-FITC and propidium iodide staining by flow cytometry analysis (reference value: 5.7%); assay type: functional
[10] = tested on: HepG2; assay: Induction apoptosis in human HepG2 cells assessed as apoptotic cells level at 50 uM after 24 hrs using Annexin V-FITC and propidium iodide staining by flow cytometry analysis (reference value: 8.3%); assay type: functional
[11] = tested on: MCF7; assay: Ratio of cisplatin IC50 to compound IC50 for human MCF7 cells; assay type: functional

SMILES | IC50 [1] [µM] | IC50 [2] [µM] | Ratio IC50 [3] | IC50 [4] [µM] | IC50 [5] [µM] | IC50 [6] [µM] | IC50 [7] [µM] | Ratio IC50 [8] | Activity [9] [%] | Activity [10] [%] | Ratio IC50 [11]
CC(=O)Nc1ccc2nc3ccccc3nc2c1 | 82.6 | 93.1 | 1.1 | 49.2 | > 160 | > 160 | > 160 | – | – | – | –
O=C(Nc1ccc2nc3ccccc3nc2c1)c1ccccc1 | > 160 | > 160 | – | > 160 | 28.2 | > 160 | > 160 | – | – | – | –
O=C(Nc1ccc2nc3ccccc3nc2c1)c1cccc2ccccc12 | 30.1 | 87.9 | – | 61.2 | 131 | 44.2 | > 160 | – | – | – | –
O=C(Nc1ccc2nc3ccccc3nc2c1)c1ccco1 | 28.8 | – | – | – | 86.6 | 52.2 | > 160 | – | – | – | –
O=C(Nc1ccc2nc3ccccc3nc2c1)c1cccs1 | > 160 | > 160 | – | > 160 | 68.1 | > 160 | > 160 | – | – | – | –
O=C(Cc1cccs1)Nc1ccc2nc3ccccc3nc2c1 | > 160 | – | – | – | 95.6 | > 160 | > 160 | – | – | – | –
CCOC(=O)Nc1ccc2nc3ccccc3nc2c1 | 46.1 | > 160 | – | > 160 | > 160 | 15.2 | > 160 | 1.2 | – | – | –
O=C(CCCl)Nc1ccc2nc3ccccc3nc2c1 | 37.6 | 59.5 | – | 74.5 | 141 | > 160 | > 160 | – | – | – | –
O=S(=O)(Nc1ccc2nc3ccccc3nc2c1)c1ccccc1 | > 160 | > 160 | – | > 160 | > 160 | > 160 | > 160 | – | – | – | –
CN(C)C(=O)Nc1ccc2nc3ccccc3nc2c1 | 35.1 | – | – | – | 144 | > 160 | > 160 | – | – | – | –
CCC(=O)Nc1ccc2nc3ccccc3nc2c1 | 40.7 | 63.9 | – | 57.7 | 18.9 | > 160 | > 160 | – | – | – | –
CCCC(=O)Nc1ccc2nc3ccccc3nc2c1 | 68.8 | 43.5 | – | > 160 | 62.3 | > 160 | 110 | – | – | – | –
O=C(Cc1ccccc1)Nc1ccc2nc3ccccc3nc2c1 | > 160 | > 160 | – | > 160 | > 160 | > 160 | > 160 | – | – | – | –
O=C(Nc1ccc2nc3ccccc3nc2c1)c1ccccc1Cl | > 160 | > 160 | 1.7 | 33.4 | 91.9 | 16.5 | > 160 | 1.1 | 20.5 | 36.1 | –
O=C(Nc1ccc2nc3ccccc3nc2c1)c1cccc(Cl)c1 | > 160 | > 160 | – | > 160 | > 160 | > 160 | > 160 | – | – | – | –
Cc1ccc(C(=O)Nc2ccc3nc4ccccc4nc3c2)cc1 | > 160 | > 160 | – | > 160 | > 160 | > 160 | > 160 | – | – | – | –
Cc1ccccc1C(=O)Nc1ccc2nc3ccccc3nc2c1 | 11.6 | 27.2 | – | > 160 | > 160 | > 160 | > 160 | – | – | – | 2.4
Cc1cccc(C(=O)Nc2ccc3nc4ccccc4nc3c2)c1 | > 160 | 89 | – | > 160 | > 160 | 16.7 | 56.2 | 1.1 | – | – | –
COc1ccc(C(=O)Nc2ccc3nc4ccccc4nc3c2)cc1 | > 160 | 50.1 | – | > 160 | > 160 | > 160 | > 160 | – | – | – | –
O=C(Nc1ccc2nc3ccccc3nc2c1)C1CCCCC1 | 137 | 67.1 | – | 78.9 | > 160 | > 160 | > 160 | – | – | – | –
O=C(CCC1CCCC1)Nc1ccc2nc3ccccc3nc2c1 | > 160 | 122 | – | 157 | > 160 | > 160 | > 160 | – | – | – | –
